Legend:
[1] = biological target: T1, Human immunodeficiency virus type 1 integrase (Human immunodeficiency virus 1, UniProt Q7ZJM1); experiment: Inhibition of HIV1 integrase-mediated single strand tansfer of viral DNA after 30 mins by PAGE
[2] = biological target: T1, Human immunodeficiency virus type 1 integrase; experiment: Inhibition of HIV1 integrase-mediated 3' processing of viral DNA after 30 mins by PAGE
[3] = tested on: Human immunodeficiency virus 1; experiment: Antiviral activity against HIV1 pNL4.3 infected in human TZM-bl cells by luciferase reporter gene assay; format: functional, organism-based
[4] = Cytotoxicity against human TZM-bl cells infected with HIV1 pNL4.3; format: cell-based
Method in brief: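 CC50 is the cytostatic concentration required to kill 50% of TZM-bl cells.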

[5] = Selectivity index, ratio of CC50 against human TZM-bl cells to EC50 for inhibition of HIV1 integrase activity in TZM-bl cells infected with HIV1 pNL4.3; format: toxicity, cell-based; conditions: read-out: Ratio CC50/EC50
Method in brief: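 SI is calculated as the CC50 in TZM-bl cells divided by the antiviral EC50.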

T1 sequence (Q7ZJM1 whole entry): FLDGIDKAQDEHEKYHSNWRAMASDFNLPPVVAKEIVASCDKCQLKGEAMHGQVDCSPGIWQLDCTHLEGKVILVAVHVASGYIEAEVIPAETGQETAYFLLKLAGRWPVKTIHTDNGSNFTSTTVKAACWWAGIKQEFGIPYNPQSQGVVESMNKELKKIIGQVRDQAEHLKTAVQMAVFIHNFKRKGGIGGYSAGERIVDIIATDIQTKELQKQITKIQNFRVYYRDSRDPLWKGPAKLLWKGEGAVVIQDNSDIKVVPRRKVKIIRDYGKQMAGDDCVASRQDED

Row | Compound | IC50 [1] | IC50 [2] | EC50 ([3]; tzm-bl) | CC50 [4] | EC50 ([3]; Human immunodeficiency virus 1, pNL4.3, TZM-bl, read-out: EC50) | selectivity ratio [5]
1 | CN1C(=O)C(O)=C(C(=O)c2ccccc2)C1c1ccc([N+](=O)[O-])cc1 (stereo not given) | > 100 µM | > 100 µM | – | – | – | –
2 | CN1C(=O)C(O)=C(C(=O)c2ccccn2)C1c1cccc(Cl)c1 (stereo not given) | > 100 µM | > 100 µM | – | – | – | –
3 | CN1C(=O)C(O)=C(C(=O)c2ccccc2)C1c1cccc(Cl)c1 (stereo not given) | > 100 µM | > 100 µM | – | – | – | –
4 | CC(C)CN1C(=O)C(O)=C(C(=O)c2ccccc2)C1c1ccccc1 (stereo not given) | > 100 µM | > 100 µM | – | – | – | –
5 | O=C(C1=C(O)C(=O)N(c2ccccc2)C1c1ccc([N+](=O)[O-])cc1)c1ccccc1 (stereo not given) | 44 µM | 89 µM | Not Active | 790 µM | – | –
6 | COc1ccc(CCN2C(=O)C(O)=C(C(=O)c3ccccc3)C2c2ccc(O)cc2)cc1 (stereo not given) | 100 µM | > 100 µM | Not Active | 459 µM | – | –
7 | COc1ccc(CCN2C(=O)C(O)=C(C(=O)c3ccccn3)C2c2cccc(Cl)c2)cc1 (stereo not given) | 40 µM | 77 µM | – | 26.6 µM | 0.317 µM | 83.7
8 | COc1ccc(CCN2C(=O)C(O)=C(C(=O)c3ccccc3)C2c2ccccc2)cc1 (stereo not given) | 45 µM | 80 µM | Not Active | 830 µM | – | –

— ChEMBL document CHEMBL1909641, “Rational design of 2-pyrrolinones as inhibitors of HIV-1 integrase” (Bioorg Med Chem Lett, 2011)
